Reference: ChEMBL document CHEMBL2384974, “Discovery and synthesis of novel 4-aminopyrrolopyrimidine Tie-2 kinase inhibitors for the treatment of solid tumors” (Bioorg Med Chem Lett, 2013)
pIC50: −log10 of the molar value. Values after ≈ are worked out from the molar mass of the structure shown. Active and inactive are the calls of the source. The rule behind the calls is not given here.

Assays:
[1] = target: Epidermal growth factor receptor (Homo sapiens, UniProt P04626+P00533+Q15303+P21860); assay: Inhibition of human EGFR extracellular domain/TIE2 intracellular domain transfected in mouse NIH/3T3 cells assessed as phosphotyrosine level preincubated for 60 mins followed by EGF stimulation by DELFIA assay; assay type: cell-based; settings: nih3t3
In short: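 NIH/3T3 fibroblasts stably transfected with a chimera of human EGFR extracellular domain and human Tie-2 intracellular domain. Cells were exposed to compound for 60 min, stimulated with EGF, then fixed. Phosphotyrosine was read with an Eu-labeled antibody by DELFIA. In washout runs, medium was replaced with fresh medium and cells were stimulated at set times.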

Angiopoietin-1 receptor [2] = target: T1, Angiopoietin-1 receptor (Homo sapiens, UniProt Q02763); assay: Inhibition of GST-fused TIE2 (unknown origin) using poly[Glu:Tyr] as substrate assessed as phosphotyrosine level by ELISA
In short: (§1)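 ELISA on poly-Glu-Tyr-coated plates using a GST-Tie-2 kinase fusion protein and 100 µM ATP. Phosphorylated product was detected with HRP-conjugated anti-phosphotyrosine monoclonal antibody (PY20). For reversibility, enzyme was preincubated with compound for 15 min before ATP was added. Kinetics were run with titrated ATP.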

[3] = Metabolic stability in rat liver microsomes assessed as hepatic extraction ratio; assay type: ADME, Microsome; settings: read-out: ERH
Rattus norvegicus = assay: Metabolic stability in Sprague-Dawley rat assessed as hepatic extraction at 4.2 mg/kg, po; assay type: ADME, organism-based; design: dose 4.2 mg/kg, route oral; settings: in vivo
In short: (§2)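 Ultrafasted Sprague–Dawley rats given 4.2 mg/kg as an oral suspension. Cmax, Tmax, hepatic extraction (Eh) and oral bioavailability were derived from systemic plasma levels.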

Mus musculus [4] = assay: Toxicity in mouse xenografted with rat C6 cells lacking human TIE2 assessed as body weight loss at 10 to 33 mg/kg, po after 10 days; assay type: organism-based; design: dose 10-33 mg/kg, route oral; settings: in vivo, 240 h
C6 [5] = assay: Antitumor activity against rat C6 cells lacking human TIE2 xenografted in mouse assessed as tumor growth inhibition at 33 mg/kg, po bid after 10 days; assay type: functional, organism-based; design: dose 33 mg/kg
In short: (§3)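 Oral dosing once or twice daily at 10 or 33 mg/kg for 10 days in the C6 rat glioblastoma xenograft model. The C6 line was uninfected parental cells without human Tie-2. Read-out was percent tumor growth inhibition.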

C6 [6] = assay: Antitumor activity against rat C6 cells lacking human TIE2 xenografted in mouse assessed as tumor growth inhibition at 10 mg/kg, po bid after 10 days relative to control; assay type: functional; settings: C6, 240 h, read-out: TGI; in short: as §3
C6 [7] = assay: Antitumor activity against rat C6 cells lacking human TIE2 xenografted in mouse assessed as tumor growth inhibition at 33 mg/kg, po qd after 10 days relative to control; assay type: functional; settings: C6, 240 h, read-out: TGI; in short: as §3
[8] = Oral bioavailability in Sprague-Dawley rat at 4.2 mg/kg; assay type: ADME, organism-based; settings: in vivo; in short: as §2
C6 [9] = assay: Antitumor activity against rat C6 cells lacking human TIE2 xenografted in mouse assessed as tumor growth inhibition at 10 mg/kg, po qd after 10 days relative to control; assay type: functional; settings: C6, 240 h, read-out: TGI; in short: as §3
[10] = Tmax in Sprague-Dawley rat at 4.2 mg/kg, po; assay type: ADME, organism-based; design: dose 4.2 mg/kg, route oral; settings: in vivo; in short: as §2
[11] = Cmax in Sprague-Dawley rat at 4.2 mg/kg, po; assay type: ADME, organism-based; design: dose 4.2 mg/kg, route oral; settings: in vivo; in short: as §2
[12] = Volume of distribution at steady state in Sprague-Dawley rat at 0.164 mg/kg, iv; assay type: ADME, organism-based; design: dose 0.164 mg/kg, route intravenous; settings: in vivo, read-out: Vdss
In short: (§4)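 Male Sprague–Dawley rats, fed, given a single 0.164 mg/kg IV dose. Clearance, steady-state volume of distribution and half-life were derived from plasma levels.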

[13] = Half life in Sprague-Dawley rat at 0.164 mg/kg, iv; assay type: ADME, organism-based; design: dose 0.164 mg/kg, route intravenous; settings: in vivo; in short: as §4
[14] = Clearance in Sprague-Dawley rat at 0.164 mg/kg, iv; assay type: ADME, organism-based; design: dose 0.164 mg/kg, route intravenous; settings: in vivo; in short: as §4
Mus musculus [15] = assay: Inhibition of human TIE2 phosphorylation expressed in rat C6 cells xenografted in po dosed mouse; assay type: functional, organism-based
In short: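 Ex vivo assay in C6 rat glioblastoma clones overexpressing human Tie-2 from a retroviral construct, after a single oral dose. Frozen tumors were homogenized in lysis buffer and lysates captured on antibody-coated plates, with HRP-labeled antibody detection. Plasma and tumor drug levels were measured by LC–MS.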

[16] = Metabolic stability in human liver microsomes assessed as hepatic extraction ratio; assay type: ADME, Microsome; settings: read-out: ERH
[17] = Inhibition of cytochrome P450 (unknown origin); assay type: ADME, Homo sapiens
[18] = target: Voltage-gated inwardly rectifying potassium channel KCNH2 (Homo sapiens, UniProt Q12809); assay: Inhibition of human ERG
Homo sapiens = species on record: Homo sapiens; assay: Inhibition of IKr (unknown origin)
[19] = Mutagenic activity in micronucleus (unknown origin); assay type: ADME
[20] = target: Fibroblast growth factor receptor (Homo sapiens, UniProt P22607+P11362+P22455+P21802); assay: Inhibition of FGFR (unknown origin); assay type: protein assay
Salmonella typhimurium = assay: Mutagenic activity in Salmonella typhimurium by Ames assay; assay type: toxicity, organism-based; settings: salmonella enterica subsp. enterica serovar typhimurium
[21] = target: Epidermal growth factor receptor (Homo sapiens, UniProt P00533); assay: Inhibition of EGFR (unknown origin)
[22] = Solubility of the compound; assay type: physicochemical
[23] = target: Vascular endothelial growth factor receptor 2 (Homo sapiens, UniProt P35968); assay: Inhibition of KDR (unknown origin)
[24] = target: Platelet-derived growth factor receptor beta (Homo sapiens, UniProt P09619); assay: Inhibition of PDGFR (unknown origin)
[25] = Permeability across basolateral to apical side in human Caco2 cells expressing p-gp; assay type: ADME, cell-based; settings: Caco-2, read-out: permeability
[26] = Efflux ratio of permeability across basolateral to apical side over apical to basolateral side in human Caco2 cells expressing p-gp; assay type: ADME, cell-based; settings: Caco-2
[27] = Permeability across apical to basolateral side in human Caco2 cells expressing p-gp; assay type: ADME, cell-based; settings: Caco-2, read-out: permeability
[28] = target: Proto-oncogene tyrosine-protein kinase Src (Homo sapiens, UniProt P12931); assay: Inhibition of SRC (unknown origin)
[29] = target: Tyrosine-protein kinase Lck (Homo sapiens, UniProt P06239); assay: Inhibition of LCK (unknown origin)
Angiopoietin-1 receptor [30] = target: T1, Angiopoietin-1 receptor; assay: Inhibition of TIE2 (unknown origin); in short: as §1

T1 sequence (Q02763 whole entry, the tested form may be a part): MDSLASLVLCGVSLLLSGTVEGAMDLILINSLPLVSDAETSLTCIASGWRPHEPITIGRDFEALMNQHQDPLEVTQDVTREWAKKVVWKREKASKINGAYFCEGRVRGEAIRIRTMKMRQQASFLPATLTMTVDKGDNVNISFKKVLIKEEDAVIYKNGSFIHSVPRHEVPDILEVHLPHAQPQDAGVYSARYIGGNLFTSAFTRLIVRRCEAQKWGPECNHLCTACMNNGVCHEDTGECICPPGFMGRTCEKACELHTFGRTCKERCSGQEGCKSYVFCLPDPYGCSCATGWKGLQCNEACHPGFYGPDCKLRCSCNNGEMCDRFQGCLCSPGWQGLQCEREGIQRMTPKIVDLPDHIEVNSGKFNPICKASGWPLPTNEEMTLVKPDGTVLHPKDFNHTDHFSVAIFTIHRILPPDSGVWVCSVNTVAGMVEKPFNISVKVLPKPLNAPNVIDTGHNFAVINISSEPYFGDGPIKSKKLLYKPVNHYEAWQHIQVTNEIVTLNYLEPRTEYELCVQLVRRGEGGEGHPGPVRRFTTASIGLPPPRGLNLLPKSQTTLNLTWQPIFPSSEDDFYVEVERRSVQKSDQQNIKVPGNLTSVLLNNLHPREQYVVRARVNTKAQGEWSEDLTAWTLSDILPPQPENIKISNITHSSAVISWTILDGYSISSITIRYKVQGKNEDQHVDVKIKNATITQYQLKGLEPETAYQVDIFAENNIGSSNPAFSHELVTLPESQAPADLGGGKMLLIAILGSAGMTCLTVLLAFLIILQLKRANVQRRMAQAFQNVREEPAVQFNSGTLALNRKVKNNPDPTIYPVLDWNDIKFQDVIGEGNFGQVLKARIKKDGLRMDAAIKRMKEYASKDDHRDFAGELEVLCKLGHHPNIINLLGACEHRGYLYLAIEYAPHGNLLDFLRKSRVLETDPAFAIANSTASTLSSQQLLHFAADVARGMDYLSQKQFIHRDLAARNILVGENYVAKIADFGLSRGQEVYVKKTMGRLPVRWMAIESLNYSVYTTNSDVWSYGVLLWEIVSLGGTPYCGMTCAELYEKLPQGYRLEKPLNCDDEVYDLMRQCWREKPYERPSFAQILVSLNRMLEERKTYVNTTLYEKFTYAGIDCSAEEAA
Chain of Vascular endothelial growth factor receptor 2 (P35968 whole entry): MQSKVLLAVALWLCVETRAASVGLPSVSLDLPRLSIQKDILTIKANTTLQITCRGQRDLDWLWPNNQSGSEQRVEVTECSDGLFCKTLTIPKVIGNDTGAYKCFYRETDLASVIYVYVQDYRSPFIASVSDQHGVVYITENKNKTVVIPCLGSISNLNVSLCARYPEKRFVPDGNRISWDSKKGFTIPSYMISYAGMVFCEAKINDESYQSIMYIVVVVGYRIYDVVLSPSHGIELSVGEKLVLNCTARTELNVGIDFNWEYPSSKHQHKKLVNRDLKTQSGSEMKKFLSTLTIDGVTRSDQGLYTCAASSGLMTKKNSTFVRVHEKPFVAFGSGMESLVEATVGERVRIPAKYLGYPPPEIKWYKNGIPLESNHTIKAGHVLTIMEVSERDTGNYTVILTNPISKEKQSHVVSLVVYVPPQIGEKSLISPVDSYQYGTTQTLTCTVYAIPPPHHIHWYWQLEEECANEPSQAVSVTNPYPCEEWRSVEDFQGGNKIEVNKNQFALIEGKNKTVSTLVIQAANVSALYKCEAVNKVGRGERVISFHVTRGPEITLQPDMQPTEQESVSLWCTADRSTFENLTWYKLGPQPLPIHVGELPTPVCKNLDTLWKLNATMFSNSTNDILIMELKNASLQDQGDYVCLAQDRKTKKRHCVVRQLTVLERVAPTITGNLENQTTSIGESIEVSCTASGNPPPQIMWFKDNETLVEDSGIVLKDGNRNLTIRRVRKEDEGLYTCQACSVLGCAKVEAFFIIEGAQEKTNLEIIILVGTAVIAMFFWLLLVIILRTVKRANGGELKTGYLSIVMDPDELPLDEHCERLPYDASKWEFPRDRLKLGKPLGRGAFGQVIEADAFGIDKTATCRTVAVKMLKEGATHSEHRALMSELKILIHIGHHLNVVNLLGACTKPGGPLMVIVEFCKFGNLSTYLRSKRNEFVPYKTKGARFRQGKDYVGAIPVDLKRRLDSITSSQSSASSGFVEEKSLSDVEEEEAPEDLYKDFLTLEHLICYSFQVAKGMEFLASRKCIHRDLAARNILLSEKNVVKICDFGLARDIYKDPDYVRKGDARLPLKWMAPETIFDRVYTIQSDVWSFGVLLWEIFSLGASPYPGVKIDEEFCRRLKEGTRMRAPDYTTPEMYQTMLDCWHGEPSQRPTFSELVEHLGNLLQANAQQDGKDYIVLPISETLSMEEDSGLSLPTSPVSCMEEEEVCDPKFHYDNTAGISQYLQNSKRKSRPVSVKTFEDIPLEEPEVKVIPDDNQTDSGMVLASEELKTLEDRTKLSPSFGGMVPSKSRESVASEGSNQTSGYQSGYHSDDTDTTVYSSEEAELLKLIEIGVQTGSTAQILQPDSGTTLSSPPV
Chain of Platelet-derived growth factor receptor beta (P09619 whole entry): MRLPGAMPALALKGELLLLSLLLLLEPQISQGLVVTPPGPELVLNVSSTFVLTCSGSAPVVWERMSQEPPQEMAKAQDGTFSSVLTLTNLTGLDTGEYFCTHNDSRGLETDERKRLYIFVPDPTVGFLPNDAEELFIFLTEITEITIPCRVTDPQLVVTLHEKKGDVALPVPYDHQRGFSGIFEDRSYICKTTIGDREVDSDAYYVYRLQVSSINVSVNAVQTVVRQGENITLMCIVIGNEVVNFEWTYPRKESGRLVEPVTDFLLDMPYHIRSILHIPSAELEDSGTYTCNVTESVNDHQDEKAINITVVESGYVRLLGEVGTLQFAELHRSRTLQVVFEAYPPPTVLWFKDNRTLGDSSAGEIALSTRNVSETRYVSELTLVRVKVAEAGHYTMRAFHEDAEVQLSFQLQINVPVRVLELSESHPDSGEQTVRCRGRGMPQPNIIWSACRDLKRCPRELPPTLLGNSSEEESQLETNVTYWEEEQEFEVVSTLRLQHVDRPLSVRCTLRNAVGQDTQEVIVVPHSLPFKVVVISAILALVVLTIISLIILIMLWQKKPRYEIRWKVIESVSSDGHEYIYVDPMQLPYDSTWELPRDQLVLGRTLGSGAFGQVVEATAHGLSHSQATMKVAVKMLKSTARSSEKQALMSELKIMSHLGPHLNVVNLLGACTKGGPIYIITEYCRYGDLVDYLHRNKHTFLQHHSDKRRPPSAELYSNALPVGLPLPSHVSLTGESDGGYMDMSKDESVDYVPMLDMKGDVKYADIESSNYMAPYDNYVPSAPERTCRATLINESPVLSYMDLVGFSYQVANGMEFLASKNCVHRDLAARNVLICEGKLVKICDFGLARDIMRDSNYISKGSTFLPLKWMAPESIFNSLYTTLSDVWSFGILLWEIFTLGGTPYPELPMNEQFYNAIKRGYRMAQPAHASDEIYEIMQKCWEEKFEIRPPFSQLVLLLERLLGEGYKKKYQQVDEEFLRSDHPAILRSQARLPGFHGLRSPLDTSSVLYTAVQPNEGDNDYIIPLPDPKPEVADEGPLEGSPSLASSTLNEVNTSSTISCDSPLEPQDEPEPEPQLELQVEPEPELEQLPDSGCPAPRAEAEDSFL
Chain of Tyrosine-protein kinase Lck (P06239 whole entry): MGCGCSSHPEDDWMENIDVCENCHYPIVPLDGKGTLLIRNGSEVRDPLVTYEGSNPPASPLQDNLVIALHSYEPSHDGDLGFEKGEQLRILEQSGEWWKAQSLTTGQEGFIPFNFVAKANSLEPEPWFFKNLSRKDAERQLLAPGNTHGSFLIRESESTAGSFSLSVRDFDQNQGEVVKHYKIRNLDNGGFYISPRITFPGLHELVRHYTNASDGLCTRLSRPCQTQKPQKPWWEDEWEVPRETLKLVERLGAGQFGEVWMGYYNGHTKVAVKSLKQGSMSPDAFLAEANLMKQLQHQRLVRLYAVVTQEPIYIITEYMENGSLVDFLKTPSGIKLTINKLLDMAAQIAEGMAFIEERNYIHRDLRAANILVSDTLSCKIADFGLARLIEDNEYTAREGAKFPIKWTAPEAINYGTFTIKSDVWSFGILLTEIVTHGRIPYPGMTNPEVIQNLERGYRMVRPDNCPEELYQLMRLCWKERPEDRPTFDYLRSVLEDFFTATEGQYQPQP
Chain of Proto-oncogene tyrosine-protein kinase Src (P12931 2-536 limits assumed): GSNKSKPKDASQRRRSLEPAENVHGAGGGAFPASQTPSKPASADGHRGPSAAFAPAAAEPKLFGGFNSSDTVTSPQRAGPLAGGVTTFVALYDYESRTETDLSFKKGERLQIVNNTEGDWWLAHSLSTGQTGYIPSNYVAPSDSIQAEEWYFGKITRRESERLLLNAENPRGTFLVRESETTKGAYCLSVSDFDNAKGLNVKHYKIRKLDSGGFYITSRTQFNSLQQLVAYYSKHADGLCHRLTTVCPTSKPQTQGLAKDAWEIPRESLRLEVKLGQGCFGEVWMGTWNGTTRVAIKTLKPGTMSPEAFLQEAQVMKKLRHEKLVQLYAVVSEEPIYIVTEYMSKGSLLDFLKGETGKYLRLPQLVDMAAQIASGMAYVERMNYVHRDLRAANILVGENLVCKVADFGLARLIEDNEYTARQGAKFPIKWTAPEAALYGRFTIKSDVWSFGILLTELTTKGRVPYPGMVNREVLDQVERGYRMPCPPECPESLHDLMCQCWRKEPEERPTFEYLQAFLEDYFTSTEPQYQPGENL

Compound: Nc1ncnc2c1c(-c1nc3ccc(NS(=O)(=O)c4c(F)cccc4F)cc3[nH]1)cn2C1CCCC1
- IC50 [1]: 518 nM
- pIC50 (Angiopoietin-1 receptor [2]): 6.25
- hepatic extraction ratio [3]: 0.69

Compound: CC(C)n1cc(C(=O)c2cccc(NC(=O)Nc3ccc(Cl)cc3)c2)c2c(N)ncnc21
- Stability (Rattus norvegicus): 27 mL/min/kg
- Activity (Mus musculus [4]): Non-toxic
- TGI (C6 [5]): Active
- inhibition in vivo at 10 mg/kg (C6 [6]): 70%
- inhibition in vivo at 33 mg/kg (C6 [7]): 60%
- bioavailability [8]: 100%
- inhibition in vivo at 10 mg/kg (C6 [9]): 40%
- Tmax [10]: 45 min
- Cmax [11]: 1720 ng/mL
- Vd [12]: 0.9 L/kg
- half-life [13]: 24 min
- clearance [14]: 38 mL/min/kg
- inhibition (Mus musculus [15]): Active
- hepatic extraction ratio [16]: 0.46
- hepatic extraction ratio [3]: 0.52
- pIC50 [17]: < 5.52
- inhibition (INH) [18]: Active
- IC20 (Homo sapiens): 1000 nM
- Activity [19]: Toxic
- IC50 [20]: > 10 µM
- Activity (Salmonella typhimurium): Non-toxic
- pIC50 [21]: < 5.00
- solubility [22]: 35 µg/mL (≈ 78 µM)
- pIC50 [23]: < 5.00
- pIC50 [24]: 5.85
- Papp B→A [25]: 9.5 ×10⁻⁶ cm/s
- efflux ratio [26]: 1.5

Compound: Nc1ncnc2c1c(C(=O)c1cccc(NC(=O)Nc3c(F)cccc3F)c1)cn2C1CCCC1
- IC50 [1]: 67 nM
- pIC50 (Angiopoietin-1 receptor [2]): 6.44
- Papp A→B [27]: 7.7 ×10⁻⁶ cm/s
- hepatic extraction ratio [3]: 0.83
- pIC50 [23]: 5.51
- pIC50 [24]: < 5.30
- efflux ratio [26]: 3.5

Compound: COc1ccc(C)cc1NC(=O)Nc1cccc(C(=O)c2cn(C3CCCC3)c3ncnc(N)c23)c1
- IC50 [1]: 0.69 nM
- pIC50 (Angiopoietin-1 receptor [2]): 8.06
- hepatic extraction ratio [3]: 0.69
- efflux ratio [26]: 9.4

Compound: Nc1ncnc2c1c(C(=O)c1ccc(NS(=O)(=O)c3c(F)cccc3F)cc1)cn2C1CCCC1
- IC50 [1]: 769 nM
- pIC50 (Angiopoietin-1 receptor [2]): 6.13

Compound: Cc1ccc(F)c(NC(=O)Nc2cccc(C(=O)c3cn(C4CCCC4)c4ncnc(N)c34)c2)c1
- IC50 [1]: 0.89 nM
- pIC50 (Angiopoietin-1 receptor [2]): 7.92
- hepatic extraction ratio [3]: 0.8
- efflux ratio [26]: 9.2

Compound: Nc1ncnc2c1c(C(=O)c1cccc(NC(=O)Nc3ccc(Cl)cc3)c1)cn2C1CCCC1
- IC50 [1]: 4.6 nM
- pIC50 (Angiopoietin-1 receptor [2]): 7.35
- hepatic extraction ratio [3]: 0.7
- efflux ratio [26]: 17

Compound: Nc1ncnc2c1c(C(=O)c1ccc(NC(=O)Nc3c(F)cccc3F)cc1)cn2C1CCCC1
- IC50 [1]: 254 nM
- pIC50 (Angiopoietin-1 receptor [2]): 6.46

Compound: Nc1ncnc2c1c(C(=O)c1cccc(NS(=O)(=O)c3c(F)cccc3F)c1)cn2C1CCCC1
- IC50 [1]: 253 nM
- pIC50 (Angiopoietin-1 receptor [2]): 6.37
- efflux ratio [26]: 4.7

Compound: Nc1ncnc2c1c(Cc1cccc(NS(=O)(=O)c3c(F)cccc3F)c1)cn2C1CCCC1
- pIC50 (Angiopoietin-1 receptor [2]): < 5.00

Compound: Nc1ncnc2c1c(C(=O)c1cccc(NC(=O)Nc3ccc(Cl)cc3Cl)c1)cn2C1CCCC1
- IC50 [1]: 1.2 nM
- efflux ratio [26]: 1.9

Compound: COc1cc(-c2cn([C@H]3CC[C@H](N4CCN(C)CC4)CC3)c3ncnc(N)c23)ccc1NS(=O)(=O)c1ccccc1
- pIC50 [28]: < 5.52
- pIC50 [29]: < 5.52
- pIC50 (Angiopoietin-1 receptor [30]): 6.86
- pIC50 [23]: < 5.52

Compound: Nc1ncnc2c1c(-c1nc3ccc(NC(=O)Nc4c(F)cccc4F)cc3[nH]1)cn2C1CCCC1
- IC50 [1]: 112 nM
- pIC50 (Angiopoietin-1 receptor [2]): 6.62
- hepatic extraction ratio [3]: 0.9
- efflux ratio [26]: 3.2
